A selection: hits, their analogues and other compounds. The true share with any hit is near 3.7%.
KCNQ1 block = inhibitors of human KCNQ1 channel, primary screen, cell-based, thallium flux, high-throughput. Potassium voltage-gated channel subfamily KQT member 1 (Homo sapiens), P51787. CHO-K1 KCNQ1, FluxOR thallium flux fluorescence; hits give high values. B-score at 10 µM. 1.3% of 310,000 active. AID 2642, 2010;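 active = compounds whose thallium flux B-score, printed positive for inhibition, exceeds three library SD while starting fluorescence stays within three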;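 also: channel opened by potassium depolarization with thallium stimulus after 20 min compound exposure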
hERG rescue = hERG rescue from dofetilide block, primary screen, cell-based, CHO-hERG, FluxOR thallium flux, dofetilide IC70; Voltage-gated inwardly rectifying potassium channel KCNH2 (Homo sapiens), Q12809; dofetilide IC70 present; activation (rescue from dofetilide block), less the hit threshold, % at 10 µM; 0.51% of 310,000 active;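 active = activation above the mean of controls blocked by dofetilide plus 5 SD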;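 also: thallium influx through hERG after potassium depolarization seen as dye fluorescence rise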
Kir21 block = inhibitors of mouse Kir2.1 inward-rectifier potassium channel; HEK293-Kir2.1, FluxOR thallium flux fluorescence; hits give low values; B-score at 10 µM; Inward rectifier potassium channel 2 (Mus musculus), P35561; 0.85% of 310,000 active;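 active = fluorescence ratio B-score at or below minus 3 SD of library scores, with starting-brightness B-score within 2 SD, cut at about -4.2 in these data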;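 also: channel flux triggered by added potassium and thallium sulfate stimulus; B-score of peak minus minimum fluorescence over baseline after thallium stimulus; more negative B-score means stronger Kir2.1 block with less thallium influx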
KCNK3 inh = human KCNK3 channel inhibitors, primary screen, CHO cells, FluxOR thallium flux, B-score; Potassium channel subfamily K member 3 (Homo sapiens), O14649; 0.84% of 340,000 active; FluxOR fluorescence; hits give low values; B-score at 10 µM;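 active = B-score under library mean minus 4 SD, starting fluorescence ratio at most library mean plus 5 SD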;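 also: more negative B-score means stronger inhibition of thallium flux through KCNK3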
Target sequence (O14649 whole entry, looked up): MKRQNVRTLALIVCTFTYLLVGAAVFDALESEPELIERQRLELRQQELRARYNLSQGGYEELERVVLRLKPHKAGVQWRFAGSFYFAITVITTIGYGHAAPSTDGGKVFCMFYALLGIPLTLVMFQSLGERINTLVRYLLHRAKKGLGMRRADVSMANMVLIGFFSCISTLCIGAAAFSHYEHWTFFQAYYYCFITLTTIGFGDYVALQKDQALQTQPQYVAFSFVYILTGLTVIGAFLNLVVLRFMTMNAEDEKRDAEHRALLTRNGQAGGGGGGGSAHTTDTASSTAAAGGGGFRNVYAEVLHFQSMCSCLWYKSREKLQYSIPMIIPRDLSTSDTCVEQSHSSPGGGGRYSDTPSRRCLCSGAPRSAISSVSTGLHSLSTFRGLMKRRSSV
KCNQ1 act = potentiators or activators of KCNQ1 channel, primary screen, cell-based, thallium flux, high-throughput | Potassium voltage-gated channel subfamily KQT member 1 (Homo sapiens), P51787 | CHO-K1 KCNQ1, thallium flux FluxOR fluorescence; hits give high values | B-score at 10 µM | 0.35% of 310,000 active | AID 2648, 2010;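 active = fluorescence ratio B-score, a plate-corrected score, at least three library SD, with initial intensity B-score within 5 SD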
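System: Stable KCNQ1 CHO-K1 line | Incubation: 90 min dye loading and 20 min compound exposure, both at room temperature | Measure: Ratio B score | Medium: Assay buffer for compound exposure, DMSO matched across wells | Compound dosing: Single-concentration screen | Probe or stimulus: K+/Tl+ depolarizing stimulus | Measured by: Kinetic FluxOR fluorescence, 10 s baseline plus 110 s post-stimulus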
KCNK9 block = KCNK9 potassium channel inhibitors, primary screen, HEK293 cells, thallium flux | AID 488922, 2010 | FluxOR thallium flux fluorescence; hits give low values | B-score at 10 µM | 1.2% of 310,000 active | Potassium channel subfamily K member 9 (Homo sapiens), Q9NPC2;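 active = ratio B-score over 3 SD below the library mean, with starting fluorescence within 5 SD of its mean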;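 also: negative B-score means less thallium flux so channel inhibition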
KCNK9 block conf = KCNK9 potassium channel inhibitors, confirmation, HEK293 cells, thallium flux, duplicate. shares compounds with KCNK9 block. FluxOR thallium flux fluorescence. inhibition, % at 10 µM. 43% of 4,900 active. AID 492992, 2010;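 active = thallium signal inhibited by more than 5 SD of the compound-free buffer control wells, on both duplicate plates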;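 also: 0% = assay buffer control wells without compound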
Kir21 sel = mouse Kir2.1 channel inhibition, confirmation, selectivity assay for KCNK9 modulator project, cell-based, HEK293, thallium flux; shares compounds with KCNK9 block; Kir2.1 cells, FluxOR thallium flux fluorescence; inhibition, % at 10 µM; 4% of 4,900 active; AID 492993, 2010;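 active = thallium signal drop more than 5 SD beyond the mean of the no-compound control wells, seen in both duplicate plates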;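 also: signal is fluorescence rise after thallium addition divided by baseline fluorescence; plate controls were assay buffer only for no effect and full block by chlorpromazine control for full effect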
HEK293 Tl ctr = thallium flux in non-induced HEK293 cells, confirmation, counter-screen for KCNK9 inhibitor project, cell-based, second counter screen, non-induced KCNK9-HEK293; shares compounds with KCNK9 block; FluxOR thallium flux; inhibition, % at 10 µM; 40% of 4,900 active;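 active = thallium signal drop beyond 5 SD of the untreated control mean, on both duplicate plates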;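 also: plate controls were buffer only IC0 wells for no effect and SID17386958 at its maximal inhibitory level for full effect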
An asterisk follows results filed as active; i = inactive; nt = no result shown.

SMILES	KCNQ1 block	hERG rescue	Kir21 block	KCNK3 inh	KCNQ1 act	KCNK9 block	KCNK9 block conf	Kir21 sel	HEK293 Tl ctr
COc1ccc(O)c(C(=O)c2cc(C#N)c(=O)n(-c3ccc(Cl)cc3)c2)c1	i	-11	0.62	i	i	i	nt	nt	nt
CCOC(=O)c1oc2ccccc2c1NC(=O)CN1CCOCC1	i	-21	-0.56	i	i	i	nt	nt	nt
CN1C(=O)c2ccc(C(=O)Nc3ccc4c(c3)OCO4)cc2C1=O	i	-12	0.01	i	i	i	nt	nt	nt
N#Cc1cccc(N=c2ssnc2Cl)c1	i	5.2*	-2	i	i	i	i	i	i
O=C(Nc1ccccc1)C1C2CCC3C(CCC21)C3(Cl)Cl (stereo not drawn)	i	-1	-0.52	i	i	i	nt	nt	nt
CN(C(=O)CCS(=O)(=O)c1cc2c(cc1Cl)NC(=O)CO2)C1CCCCC1	i	-5	-1.4	i	i	i	nt	nt	nt
C=CC[n+]1c(-c2ccc(Cl)cc2Cl)csc1Nc1c(C)n(C)n(-c2ccccc2)c1=O	i	-20	-0.54	i	i	i	i	i	i
CCCCNC(=O)Nc1ccccc1CC	i	1	-0.17	i	i	i	nt	nt	nt
CC(=O)c1cc2c(cc1NC(=O)CN1CCC(Cc3ccccc3)CC1)OCO2	i	-11	1.7	i	i	i	i	i	i
COC(=O)CC1(C(=O)OC)Oc2ccc(Br)cc2C(=O)N1c1cc(Cl)c(Cl)cc1Cl (stereo not drawn)	i	-11	0.47	i	i	-8.6*	25%*	i	42%*
CC1CCCCN1Cc1c(O)ccc2c(=O)c(-c3nc4ccccc4s3)c(N)oc12 (stereo not drawn)	i	-24	-0.26	i	i	i	nt	nt	nt
OCCN1CCN(CCOc2cccc(Cl)c2)CC1	i	-3	-0.43	i	i	i	i	i	i
CS(=O)(=O)N(CC(=O)O)c1ccc(C23CC4CC(CC(C4)C2)C3)cc1	i	-7	-1.8	i	i	i	nt	nt	nt
COC(=O)c1c(C)oc2ccc(N(C(=O)c3ccncc3)S(=O)(=O)c3ccccc3)cc12	i	-12	-0.37	i	i	i	nt	nt	nt
Cc1cccc(Nc2nnc(-c3ccc(N4CCOCC4)c([N+](=O)[O-])c3)c3ccccc23)c1	i	-8	0.03	i	i	i	i	i	i
Cc1ccc(S(=O)(=O)NN2C(=O)/C(=C/c3cccc(F)c3)SC2=S)cc1	i	-2	-0.05	i	10*	i	i	i	i
Cc1cc(C)c(S(=O)(=O)c2ccccc2C)c(OCC(C)(C)C)n1	i	-8	-1.6	i	i	-10*	44%*	i	53%*
COc1ccc(S(=O)(=O)N2CCCCC2)cc1NC(=O)CCNC(=O)c1ccc(Cl)cc1	nt	nt	nt	i	nt	nt	nt	nt	nt
Cc1nnc(SCC(=O)N2CCC(c3noc4ccc(F)cc34)CC2)s1	i	-11	0.48	i	i	i	nt	nt	nt
CCOc1ccc(NS(=O)(=O)c2ccc(C(=O)NCC(c3ccc(OC)cc3)N3CCCC3)cc2)cc1 (stereo not drawn)	i	-16	-0.24	i	i	i	nt	nt	nt
COc1ccc(CSCC(=O)NCCC(C)C)cc1	i	1	-1.8	i	i	i	nt	nt	nt
Cc1ccc(NC(=O)c2cccc3c2C(=O)N(C2CCCCC2)C3)c(Cl)c1	i	-8	-0.63	i	i	-18*	56%*	i	44%*
O=[N+]([O-])c1ccc(N/N=C/c2ccc(OCc3cccc4ccccc34)cc2)nc1	i	-7	-0.03	i	i	-9.3*	42%*	i	i
COc1ccc2nc(Nc3nc(CSc4ccc(C)cc4)cc(=O)[nH]3)nc(C)c2c1	i	-6	-1.3	i	i	i	i	i	i
O=C(NC(=S)N1CCN(C/C=C/c2ccccc2)CC1)c1ccco1	i	-10	1.1	i	i	i	nt	nt	nt
SMILES	KCNQ1 block	hERG rescue	Kir21 block	KCNK3 inh	KCNQ1 act	KCNK9 block	KCNK9 block conf	Kir21 sel	HEK293 Tl ctr
COC(=O)[C@]1(CC(C)C)N[C@H](c2ccc(-c3ccc(F)cc3)c(OC)c2)[C@@H]2C(=O)N(C)C(=O)[C@@H]21	i	-4	2.4	i	i	-9.1*	38%*	i	38%*
C=CCN(CC=C)C(=S)NC(=O)/C=C/c1ccccc1	i	-2	-0.87	i	i	i	nt	nt	nt
CCOC(=O)Nc1cc(C)ccc1OC	i	-7	0.33	i	i	i	nt	nt	nt
Cc1[nH]c2ccccc2c1/C=C(\C#N)C(=O)NCc1ccccc1	i	0	-3.8	i	i	i	nt	nt	nt
O=C(Nc1c(S(=O)(=O)c2ccc(Cl)cc2)csc1Br)c1ccccc1Cl	i	-5	-0.16	i	i	-11*	38%*	i	35%*
C/C(=N\NC(=O)c1nn(C)c(C)c1Br)c1ccc(NC(=O)C2CCCC2)cc1	i	-7	0.96	i	i	-12*	68%*	i	i
COc1cc(N2CCCC2)c(OC)cc1/C=C(/C#N)c1ccc(Br)cc1	i	-11	-1.5	i	i	i	nt	nt	nt
CCCN(c1ccccc1F)S(=O)(=O)c1c[nH]c(C(=O)OC)c1	i	-5	0.59	i	i	i	nt	nt	nt
COc1cccc(CN(C)CCCn2cnc(C(=O)Nc3ccc(C)c(C)c3)n2)c1	nt	nt	nt	i	nt	nt	nt	nt	nt
O=S1(=O)N=C2CCCCCN2C(c2ccc(Br)cc2)N1 (stereo not drawn)	i	-1	-0.54	i	i	i	nt	nt	nt
